Activity calls are given as the source filed them. The calls are words filed in the database; no cut-off is given here.
Legend:
[1] = test system: U2OS; assay: Inhibition of autophagy in human U2OS cells expressing […] at 100 nM incubated for 2.5 hrs by Fluorescent microscopy based analysis; type: functional, cell-based
Method in brief: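 U2OS cells stably expressing EGFP-DFCP1 treated 2.5 hr with vehicle or 100 nM AZD8055, with or without 5 μM inhibitor; imaged live by fluorescence microscopy; DFCP1-positive objects per cell counted in 20–25 cells per condition; mean ± SEM, two-tailed unpaired t test.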

[2] = test system: U2OS; assay: Inhibition of autophagy in human U2OS cells expressing […] assessed as DFCP1-positive puncta formation by measuring fold change at 100 nM incubated for 2.5 hrs by Fluorescent microscopy based analysis; type: functional
Method in brief: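 U2OS cells stably expressing EGFP-DFCP1 (omegasome marker) were treated 2.5 hr with vehicle or 100 nM AZD8055 (mTOR inhibitor used to induce autophagy), with or without 5 μM inhibitor, and imaged live by fluorescence microscopy. DFCP1-positive objects per cell were counted in 20–25 cells per condition and reported as mean ± SEM, with two-tailed unpaired t test.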

[3] = test system: U2OS; assay: Inhibition of autophagy in human U2OS cells assessed as ATG12-positive puncta formation at 100 nM incubated for 2.5 hrs by Fluorescent microscopy based analysis; type: functional, cell-based
Method in brief: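 U2OS cells treated 2.5 hr with vehicle or 100 nM AZD8055, with or without 5 μM inhibitor; fixed and immunostained for endogenous ATG12; ATG12-positive puncta (phagophores) assessed by fluorescence microscopy.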

[4] = test system: U2OS; assay: Inhibition of autophagy in human U2OS cells assessed as BafA1-induced LC3B-II accumulation by measuring fold change at 100 nM […] by immunoblotting analysis; type: functional; details: time 4 hrs

With COc1ccc(-c2ccc3c(N4CCOC[C@@H]4C)nc(N4CCOC[C@@H]4C)nc3n2)cc1CO [AZD-8055] the inhibition [1] was “Active”, the “fold change (FC)” value [2] was 3 and the inhibition [3] was “Active”. The “fold change (FC)” value [4] was 2.

From ChEMBL document CHEMBL5653631, “A Potent and Selective ULK1 Inhibitor Suppresses Autophagy and Sensitizes Cancer Cells to Nutrient Stress” (iScience, 2018)
